Results from different studies.
Each line is one published result; the experiments were not run side by side.
SLC10A2: Ileal sodium/bile acid cotransporter (SLC10A2, Homo sapiens, UniProt Q12908)
CYP1B1: Cytochrome P450 1B1 (CYP1B1, Homo sapiens, UniProt Q16678)
DRD5: D(1B) dopamine receptor (DRD5, Homo sapiens, UniProt P21918)
PDEB1: Class 1 phosphodiesterase PDEB1 (PDEB1, Trypanosoma brucei, UniProt Q8WQX9)
HRH3: Histamine H3 receptor (HRH3, Homo sapiens, UniProt Q9Y5N1)
WDR5: WD repeat-containing protein 5 (WDR5, Homo sapiens, UniProt P61964)
Hypoxanthine-guanine-xanthine phosphoribosyltransferase: Hypoxanthine-guanine-xanthine phosphoribosyltransferase (Plasmodium falciparum, UniProt P20035)

`COC(=O)C1=C(C)NC(C)=C(C(=O)OC(C)C)C1c1cccc2nonc12` (centres unmarked) has a Ki of 19.4 µM (SLC10A2; transporter uptake, inhibitor).
The Ki of `COc1cc(O)c(CC=C(C)C)c2c1C(=O)CC(c1ccc(O)cc1)O2` (centres unmarked) is reported as 0.54 µM (CYP1B1; enzyme activity, inhibitor, fluorescence; 15 min, pH 7.4).
The Ki of `CCCCN1CCC(COC(=O)c2ccc(N)c(OCF)c2)CC1` is reported as > 10 µM (DRD5; cell-free assay, radioligand).
`CC(=O)S[C@@H]1CC2=CC(=O)CC[C@]2(C)[C@H]2CC[C@@]3(C)[C@@H](CC[C@@]34CCC(=O)O4)[C@H]12` gave a Ki of 110 µM (SLC10A2; transporter uptake, inhibitor).
For `CCCCCCCC/C=C\CCCCCCCC(=O)NC(CO)(CO)CO`, the Ki was > 10 µM (DRD5; ligand displacement, radioligand).
With `COc1ccc(C2=NN(C3CCCCCC3)C(=O)C3CC=CCC23)cc1-c1ccc(C(=O)N2CCC[C@@H]2C(N)=O)cc1` (mixture of isomers) the Ki was 0.501 µM (PDEB1; enzyme activity, inhibitor).
For `c1cc2c(cc1OCCCCCN1CCCCCC1)CCC2`, the Ki was 0.0645 µM (HRH3; ligand displacement, radioligand; cell membranes).
`O=C(NCc1cc(Cl)cc(Cl)c1)c1cccc(Cn2ccnc2)c1` has a Ki of > 0.033 µM (WDR5; ligand displacement, TR-FRET).
`CN1CCN(CCCOc2ccc(Nc3nccc(NCc4ccccc4)n3)cc2)CC1` gave a Ki of 0.383 µM (HRH3; ligand displacement, radioligand; cell membranes).
The Ki of `NS(=O)(=O)c1cc(C2(O)NC(=O)c3ccccc32)ccc1Cl` (centres unmarked) is reported as 707 µM (SLC10A2; transporter uptake, inhibitor).
With `COc1ccc(C2=NN(C3CCCCCC3)C(=O)C3CC=CCC23)cc1-c1ccc(C(=O)N2CC[C@@H](O)C2)cc1` (mixture of isomers) the Ki was 0.251 µM (PDEB1; enzyme activity, inhibitor).
`CCCNc1nc2ccccc2n1Cc1ccc(Cl)cc1` has a Ki of 5.66 µM (DRD5; cell-free assay, radioligand).
`COc1ccc2c(c1)C(=O)N(CCCN1CCN(c3ccccc3OC)CC1)C2` gave a Ki of 8.29 µM (DRD5; ligand displacement, radioligand).
`C#Cc1cccc(-c2cc(=O)c3ccccc3o2)c1` has a Ki of 0.16 µM (CYP1B1; enzyme activity, inhibitor, fluorescence; 6 min, pH 7.6).
`CCCc1ccc(OCCCCCN2CCCC(C)C2)cc1` (centres unmarked) gave a Ki of 0.0384 µM (HRH3; ligand displacement, radioligand; cell membranes).
`CN(C(=O)[C@@H]1Cc2ccccc2CN1C(=O)Cc1ccc(Cl)cc1)c1ccc(N2CCCCC2=O)cc1` has a Ki of 0.65 µM (Coagulation factor X (F10, Homo sapiens, UniProt P00742); enzyme activity, inhibitor, absorbance).
`O=C1c2ccccc2CCN1CCCCN1CCN(c2ccccn2)CC1` has a Ki of 9.36 µM (DRD5; ligand displacement, radioligand).
`O=C1CCCc2ccc(OCc3ccc(OCCCN4CCCCC4)cc3)cc21` has a Ki of 0.017 µM (HRH3; ligand displacement, radioligand; cell membranes).
The Ki of `CC(C)=CCc1c(O)cc(O)c2c1O[C@H](c1ccc(O)cc1)CC2=O` is reported as 0.17 µM (CYP1B1; enzyme activity, inhibitor, fluorescence; 15 min, pH 7.4).
For `CCc1ccc(CCOc2ccc(CC3SC(=O)NC3=O)cc2)nc1` (centres unmarked), the Ki was < 100 µM (SLC10A2; transporter uptake, inhibitor).
For `O=C1c2ccccc2CCN1CCCCN1CCN(c2cccc(Cl)c2Cl)CC1`, the Ki was 2.38 µM (DRD5; ligand displacement, radioligand).
With `C#Cc1ccc(-c2cc(=O)c3ccccc3o2)cc1` the Ki was 0.13 µM (CYP1B1; enzyme activity, inhibitor, fluorescence; 6 min, pH 7.6).
With `COc1cc(CNC(=O)c2cccc(CNC3=NCCN3)c2F)cc(OC)c1` the Ki was > 0.033 µM (WDR5; ligand displacement, TR-FRET).
`CCCc1ccc(OCCCCCN2CCCCCC2)cc1` gave a Ki of 0.0563 µM (HRH3; ligand displacement, radioligand; cell membranes).
`CN(C)c1ccc(/C=C/C=C2\CCc3cc(OCCCN4CCCCC4)ccc3C2=O)cc1` gave a Ki of 0.094 µM (HRH3; ligand displacement, radioligand; cell membranes).
For `C#Cc1ccccc1-c1cc(=O)c2ccccc2o1`, the Ki was 0.61 µM (CYP1B1; enzyme activity, inhibitor, fluorescence; 6 min, pH 7.6).
For `COc1ccc([C@@H]2Sc3ccccc3N(CCN(C)C)C(=O)[C@@H]2OC(C)=O)cc1`, the Ki was 211 µM (SLC10A2; transporter uptake, inhibitor).
With `O=C1CN(CC[C@@H](CO)NCc2c[nH]c3c(O)nc(O)nc23)S(=O)(=O)N1` the Ki was > 20 µM (Hypoxanthine-guanine-xanthine phosphoribosyltransferase; enzyme activity, inhibitor; pH 7.4).
For `CN(C)c1ccc(/C=C/C=C2\CCc3ccc(OCCCN4CCCCC4)cc3C2=O)cc1`, the Ki was 0.101 µM (HRH3; ligand displacement, radioligand; cell membranes).
The Ki of `NS(=O)(=O)c1cc2c(cc1Cl)NCNS2(=O)=O` is reported as 2020 µM (SLC10A2; transporter uptake, inhibitor).
The Ki of `O=C1CN(C[C@@H](CO)NCc2c[nH]c3c(O)nc(O)nc23)S(=O)(=O)N1` is reported as > 20 µM (Hypoxanthine-guanine-xanthine phosphoribosyltransferase; enzyme activity, inhibitor; pH 7.4).
For `CC(C(=O)O)c1cccc(C(=O)c2ccccc2)c1` (centres unmarked), the Ki was 178 µM (SLC10A2; transporter uptake, inhibitor).
The Ki of `NS(=O)(=O)NC[C@@H](CO)NCc1c[nH]c2c(O)ncnc12` is reported as > 20 µM (Hypoxanthine-guanine-xanthine phosphoribosyltransferase; enzyme activity, inhibitor; pH 7.4).
For `CCOC(=O)C1=C(COCCN)NC(C)=C(C(=O)OC)C1c1ccccc1Cl` (centres unmarked), the Ki was < 100 µM (SLC10A2; transporter uptake, inhibitor).
`O=C1CN(CC[C@@H](CO)NCc2c[nH]c3c(O)ncnc23)S(=O)(=O)N1` has a Ki of > 20 µM (Hypoxanthine-guanine-xanthine phosphoribosyltransferase; enzyme activity, inhibitor; pH 7.4).
For `Cc1nc(F)ccc1-c1cc(C(=O)NCc2ccc(Cl)c(Cl)c2)ccc1Cn1ccn(C)c1=N`, the Ki was > 0.033 µM (WDR5; ligand displacement, TR-FRET).
`O=c1c(O)c(NCC[C@@H](CO)NCc2c[nH]c3c(O)ncnc23)c1=O` has a Ki of > 20 µM (Hypoxanthine-guanine-xanthine phosphoribosyltransferase; enzyme activity, inhibitor; pH 7.4).
The Ki of `CN(C)c1ccc(/C=C2\CCc3ccc(OCCCN4CCCCC4)cc3C2=O)cc1` is reported as 0.149 µM (HRH3; ligand displacement, radioligand; cell membranes).
